Tested on: U2OS
Test: Multiplex assay against U2OS
Type: toxicity, cell-based
Settings: human
Outline: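 Live cells were stained at seeding with Hoechst33342, BioTracker Green Microtubule Cytoskeleton Dye, MitoTracker Red and Annexin V Alexa Fluor 680. Following compound addition, they were imaged on a CQ1 microscope at 37°C and 5% CO2 and gated by CellPathfinder machine learning into Hoechst high-intensity objects or normal cells, with normal cells split into healthy, pyknosed or fragmented nuclei and pyknosed cells into mitotic or apoptotic. Tubulin, mitochondrial-mass and membrane-permeability phenotypes are per cents of healthy-nucleus cells.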

[1] = 12 h, 1 µM, compound concentration 1 uM, replicate 1
[2] = 12 h, 1 µM, compound concentration 1 uM, replicate 2
[3] = 12 h, 10 µM, compound concentration 10 uM, replicate 1
[4] = 12 h, 10 µM, compound concentration 10 uM, replicate 2
[5] = 24 h, 1 µM, compound concentration 1 uM, replicate 1
[6] = 24 h, 1 µM, compound concentration 1 uM, replicate 2
[7] = 24 h, 10 µM, compound concentration 10 uM, replicate 1
[8] = 24 h, 10 µM, compound concentration 10 uM, replicate 2
[9] = 48 h, 1 µM, compound concentration 1 uM, replicate 1
[10] = 48 h, 1 µM, compound concentration 1 uM, replicate 2
[11] = 48 h, 10 µM, compound concentration 10 uM, replicate 1
[12] = 48 h, 10 µM, compound concentration 10 uM, replicate 2

SMILES: Cc1nc(N2CC[C@H](O)C2)ncc1-c1cc(C(F)(F)F)cc2[nH]ncc12
- Population Apoptotic (%) [1]: 25%
- Population Fragmented Nuclei (%) [1]: 2%
- Population Healthy Nuclei (%) [1]: 93%
- Population Hoechst High Intensity Objects (%) [1]: 3%
- Population Membrane Permeable-Phenotype (%) [1]: 6%
- Population Mitochondria Different-Phenotype (%) [1]: 24%
- Population Mitotic Cells (%) [1]: 75%
- Population Normal (%) [1]: 96%
- Population Pyknosed Nuclei (%) [1]: 4%
- Population Tubulin-Different-Phenotype (%) [1]: 22%
- Total Cell Count [1]: 181
- Population Apoptotic (%) [2]: 14%
- Population Fragmented Nuclei (%) [2]: 4%
- Population Healthy Nuclei (%) [2]: 89%
- Population Hoechst High Intensity Objects (%) [2]: 11%
- Population Membrane Permeable-Phenotype (%) [2]: 5%
- Population Mitochondria Different-Phenotype (%) [2]: 28%
- Population Mitotic Cells (%) [2]: 85%
- Population Normal (%) [2]: 88%
- Population Pyknosed Nuclei (%) [2]: 5%
- Population Tubulin-Different-Phenotype (%) [2]: 19%
- Total Cell Count [2]: 111
- Population Apoptotic (%) [3]: 60%
- Population Fragmented Nuclei (%) [3]: 6%
- Population Healthy Nuclei (%) [3]: 88%
- Population Hoechst High Intensity Objects (%) [3]: 1%
- Population Membrane Permeable-Phenotype (%) [3]: 8%
- Population Mitochondria Different-Phenotype (%) [3]: 22%
- Population Mitotic Cells (%) [3]: 40%
- Population Normal (%) [3]: 98%
- Population Pyknosed Nuclei (%) [3]: 5%
- Population Tubulin-Different-Phenotype (%) [3]: 26%
- Total Cell Count [3]: 158
- Population Apoptotic (%) [4]: 16%
- Population Fragmented Nuclei (%) [4]: 9%
- Population Healthy Nuclei (%) [4]: 84%
- Population Hoechst High Intensity Objects (%) [4]: 12%
- Population Membrane Permeable-Phenotype (%) [4]: 6%
- Population Mitochondria Different-Phenotype (%) [4]: 31%
- Population Mitotic Cells (%) [4]: 83%
- Population Normal (%) [4]: 87%
- Population Pyknosed Nuclei (%) [4]: 6%
- Population Tubulin-Different-Phenotype (%) [4]: 41%
- Total Cell Count [4]: 153
- Population Apoptotic (%) [5]: 27%
- Population Fragmented Nuclei (%) [5]: 1%
- Population Healthy Nuclei (%) [5]: 94%
- Population Hoechst High Intensity Objects (%) [5]: 1%
- Population Membrane Permeable-Phenotype (%) [5]: 7%
- Population Mitochondria Different-Phenotype (%) [5]: 25%
- Population Mitotic Cells (%) [5]: 72%
- Population Normal (%) [5]: 98%
- Population Pyknosed Nuclei (%) [5]: 4%
- Population Tubulin-Different-Phenotype (%) [5]: 24%
- Total Cell Count [5]: 260
- Population Apoptotic (%) [6]: 14%
- Population Fragmented Nuclei (%) [6]: 3%
- Population Healthy Nuclei (%) [6]: 92%
- Population Hoechst High Intensity Objects (%) [6]: 6%
- Population Membrane Permeable-Phenotype (%) [6]: 3%
- Population Mitochondria Different-Phenotype (%) [6]: 24%
- Population Mitotic Cells (%) [6]: 85%
- Population Normal (%) [6]: 93%
- Total Cell Count [6]: 121
- Population Apoptotic (%) [7]: 27%
- Population Fragmented Nuclei (%) [7]: 3%
- Population Healthy Nuclei (%) [7]: 91%
- Population Hoechst High Intensity Objects (%) [7]: 4%
- Population Membrane Permeable-Phenotype (%) [7]: 5%
- Population Mitochondria Different-Phenotype (%) [7]: 12%
- Population Mitotic Cells (%) [7]: 72%
- Population Normal (%) [7]: 95%
- Population Pyknosed Nuclei (%) [7]: 4%
- Population Tubulin-Different-Phenotype (%) [7]: 28%
- Total Cell Count [7]: 173
- Population Apoptotic (%) [8]: 21%
- Population Fragmented Nuclei (%) [8]: 5%
- Population Healthy Nuclei (%) [8]: 81%
- Population Hoechst High Intensity Objects (%) [8]: 9%
- Population Membrane Permeable-Phenotype (%) [8]: 13%
- Population Mitochondria Different-Phenotype (%) [8]: 40%
- Population Mitotic Cells (%) [8]: 78%
- Population Normal (%) [8]: 90%
- Population Pyknosed Nuclei (%) [8]: 12%
- Population Tubulin-Different-Phenotype (%) [8]: 46%
- Total Cell Count [8]: 141

SMILES: CC(C)(C)NC[C@H](O)COc1nsnc1N1CCOCC1 [TIMOLOL]
- Population Apoptotic (%) [1]: 77%
- Population Fragmented Nuclei (%) [1]: 12%
- Population Healthy Nuclei (%) [1]: 80%
- Population Hoechst High Intensity Objects (%) [1]: 7%
- Population Membrane Permeable-Phenotype (%) [1]: 4%
- Population Mitochondria Different-Phenotype (%) [1]: 9%
- Population Mitotic Cells (%) [1]: 22%
- Population Pyknosed Nuclei (%) [1]: 7%
- Population Tubulin-Different-Phenotype (%) [1]: 8%
- Population Apoptotic (%) [2]: 100%
- Population Fragmented Nuclei (%) [2]: 5%
- Population Healthy Nuclei (%) [2]: 88%
- Population Hoechst High Intensity Objects (%) [2]: 8%
- Population Membrane Permeable-Phenotype (%) [2]: 8%
- Population Mitochondria Different-Phenotype (%) [2]: 11%
- Population Mitotic Cells (%) [2]: 0%
- Population Normal (%) [2]: 92%
- Population Pyknosed Nuclei (%) [2]: 5%
- Population Tubulin-Different-Phenotype (%) [2]: 18%
- Population Apoptotic (%) [3]: 30%
- Population Fragmented Nuclei (%) [3]: 8%
- Population Healthy Nuclei (%) [3]: 77%
- Population Hoechst High Intensity Objects (%) [3]: 6%
- Population Membrane Permeable-Phenotype (%) [3]: 6%
- Population Mitochondria Different-Phenotype (%) [3]: 8%
- Population Mitotic Cells (%) [3]: 69%
- Population Normal (%) [3]: 93%
- Population Pyknosed Nuclei (%) [3]: 14%
- Population Tubulin-Different-Phenotype (%) [3]: 8%
- Population Apoptotic (%) [4]: 33%
- Population Healthy Nuclei (%) [4]: 79%
- Population Hoechst High Intensity Objects (%) [4]: 3%
- Population Membrane Permeable-Phenotype (%) [4]: 4%
- Population Mitochondria Different-Phenotype (%) [4]: 7%
- Population Mitotic Cells (%) [4]: 66%
- Population Normal (%) [4]: 96%
- Population Pyknosed Nuclei (%) [4]: 11%
- Population Tubulin-Different-Phenotype (%) [4]: 4%
- Population Apoptotic (%) [5]: 63%
- Population Fragmented Nuclei (%) [5]: 10%
- Population Healthy Nuclei (%) [5]: 82%
- Population Hoechst High Intensity Objects (%) [5]: 4%
- Population Mitochondria Different-Phenotype (%) [5]: 7%
- Population Mitotic Cells (%) [5]: 36%
- Population Normal (%) [5]: 95%
- Population Tubulin-Different-Phenotype (%) [5]: 12%
- Population Apoptotic (%) [6]: 50%
- Population Fragmented Nuclei (%) [6]: 11%
- Population Healthy Nuclei (%) [6]: 81%
- Population Hoechst High Intensity Objects (%) [6]: 5%
- Population Membrane Permeable-Phenotype (%) [6]: 2%
- Population Mitochondria Different-Phenotype (%) [6]: 18%
- Population Mitotic Cells (%) [6]: 50%
- Population Normal (%) [6]: 94%
- Population Pyknosed Nuclei (%) [6]: 6%
- Population Tubulin-Different-Phenotype (%) [6]: 21%
- Population Apoptotic (%) [7]: 20%
- Population Fragmented Nuclei (%) [7]: 7%
- Population Healthy Nuclei (%) [7]: 85%
- Population Hoechst High Intensity Objects (%) [7]: 5%
- Population Membrane Permeable-Phenotype (%) [7]: 5%
- Population Mitochondria Different-Phenotype (%) [7]: 2%
- Population Mitotic Cells (%) [7]: 80%
- Population Normal (%) [7]: 94%
- Population Pyknosed Nuclei (%) [7]: 6%
- Population Tubulin-Different-Phenotype (%) [7]: 5%
- Population Apoptotic (%) [8]: 41%
- Population Healthy Nuclei (%) [8]: 81%
- Population Hoechst High Intensity Objects (%) [8]: 2%
- Population Membrane Permeable-Phenotype (%) [8]: 3%
- Population Mitochondria Different-Phenotype (%) [8]: 5%
- Population Mitotic Cells (%) [8]: 58%
- Population Normal (%) [8]: 97%
- Population Pyknosed Nuclei (%) [8]: 11%
- Population Tubulin-Different-Phenotype (%) [8]: 4%
- Population Apoptotic (%) [9]: 23%
- Population Membrane Permeable-Phenotype (%) [9]: 1%
- Population Mitochondria Different-Phenotype (%) [9]: 12%
- Population Mitotic Cells (%) [9]: 76%
- Population Tubulin-Different-Phenotype (%) [9]: 5%
- Population Apoptotic (%) [10]: 42%
- Population Fragmented Nuclei (%) [10]: 5%
- Population Healthy Nuclei (%) [10]: 88%
- Population Hoechst High Intensity Objects (%) [10]: 1%
- Population Membrane Permeable-Phenotype (%) [10]: 13%
- Population Mitochondria Different-Phenotype (%) [10]: 17%
- Population Mitotic Cells (%) [10]: 57%
- Population Normal (%) [10]: 98%
- Population Pyknosed Nuclei (%) [10]: 5%
- Population Tubulin-Different-Phenotype (%) [10]: 21%
- Population Apoptotic (%) [11]: 46%
- Population Fragmented Nuclei (%) [11]: 1%
- Population Healthy Nuclei (%) [11]: 93%
- Population Hoechst High Intensity Objects (%) [11]: 2%
- Population Membrane Permeable-Phenotype (%) [11]: 1%
- Population Mitochondria Different-Phenotype (%) [11]: 9%
- Population Mitotic Cells (%) [11]: 53%
- Population Normal (%) [11]: 97%
- Population Tubulin-Different-Phenotype (%) [11]: 6%
- Population Apoptotic (%) [12]: 27%
- Population Fragmented Nuclei (%) [12]: 3%
- Population Healthy Nuclei (%) [12]: 91%
- Population Hoechst High Intensity Objects (%) [12]: 1%
- Population Membrane Permeable-Phenotype (%) [12]: 4%
- Population Mitochondria Different-Phenotype (%) [12]: 10%
- Population Mitotic Cells (%) [12]: 72%
- Population Normal (%) [12]: 98%
- Population Pyknosed Nuclei (%) [12]: 4%
- Population Tubulin-Different-Phenotype (%) [12]: 13%
